This note sets out measurements from paper PMC8159369 (Chemical Science, 2020).

In general, IC50 refers to the midpoint of a concentration-inhibition curve.

For the assay, the target named is HRP-labeled WGA. Put plainly: Enzyme-linked lectin assay. The following applies: inhibition of binding of HRP-labeled WGA to covalently immobilized GlcNAc. Further details: species or system Triticum vulgaris. Put shortly:
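ELLA in which the test compound competes with a surface-coated reference ligand for lectin binding. Dose–response curves were recorded over a concentration series. IC50 is the concentration giving 50% inhibition of lectin binding.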

`CC(=O)N[C@@H]1[C@@H](O)[C@H](O)[C@@H](CO)O[C@H]1O` [GlcNAc, N-acetylglucosamine]: the IC50 was 15 mM.
